Published values gathered from unrelated publications.
Lines come from different studies, so protocols differ.
Cell line: HCT-116
Read-out: cell growth or viability

For Fc1ccc2c(-c3ncc(-c4ccccc4)o3)nn(Cc3ccccc3)c2c1, the IC50 was 82.6 µM (48 h).
For CC(=O)OC[C@H]1O[C@@H](n2cc(Cn3c(C(=O)/C=C/c4ccc(F)cc4)nc4ccccc43)nn2)[C@H](OC(C)=O)[C@@H](OC(C)=O)[C@H]1OC(C)=O, the IC50 was 6.49 µM (LDH; 48 h).
For O=C(C=Cc1ccc(OCCCCOc2ccc(C=CC(=O)c3cccs3)cc2)cc1)c1cccs1, the IC50 was 278 µM (MTT; 48 h).
O=[N+]([O-])c1cc(Br)c(O)c(C=NNc2ccc(C(F)(F)F)cc2)c1 has an IC50 of 9.42 µM (MTT; 24 h).
O=C(CSc1nc2ccccc2s1)N/N=C/c1ccc(OCC(=O)Nc2ccc([N+](=O)[O-])cc2)cc1 gave an IC50 of 52.9 µM (MTS; 72 h).
Cc1cc2c(C(N)=O)nccc2n1-c1nc2c(c(NCc3ccccc3)n1)CCCN2 gave an IC50 of 2.3 µM (ATP luminescence; 72 h).
The IC50 of Fc1ccc2c(-c3nnc(Cc4ccccc4)[nH]3)nn(Cc3ccc(Cl)cc3Cl)c2c1 is reported as 22 µM (48 h).
For O=C1C(=Nc2ccccc2I)c2ccccc2N1Cc1ccc(Br)cc1, the IC50 was 1.33 µM (MTT; 48 h).
The IC50 of COc1cccc(-c2cc(NCc3ccc4c(c3)OCO4)nc(N)n2)c1 is reported as 0.347 µM (72 h).
The IC50 of O=[N+]([O-])c1cc(I)c(O)c(C=NNc2ccc(C(F)(F)F)cc2)c1 is reported as 9.43 µM (MTT; 24 h).
Clc1ccc(Cn2nc(-c3nc(-c4ccccc4)no3)c3ccccc32)c(Cl)c1 gave an IC50 of 324 µM (48 h).
Cc1ccc(CN2C(=O)C(=Nc3cccc(C)c3)c3ccccc32)cc1 gave an IC50 of 0.39 µM (MTT; 48 h).
For N#Cc1ccc(-c2cc(COc3cc(C(F)(F)F)nc4ccccc34)on2)cc1, the IC50 was over 100 µM (MTS; 72 h).
O=C1Nc2ccccc2C1=Nc1ccccc1I has an IC50 of 31.5 µM (MTT; 48 h).
COc1cccc2c1C(=O)c1c(O)c3c(c(O)c1C2=O)C[C@@](O)(C(=O)CO)C[C@@H]3O[C@H]1C[C@H](N)[C@H](O)[C@H](C)O1 gave an IC50 of 4.12 µg/mL (MTT).
With O=C(C=Cc1ccc(OCCCOc2ccc(C=CC(=O)c3cccs3)cc2)cc1)c1cccs1 the IC50 was 120 µM (MTT; 48 h).
Cc1cc(NS(=O)(=O)c2ccc(NC(=O)/C(C#N)=C/c3cccnc3)cc2)no1 has an IC50 of over 200 µM (MTT; 48 h).
With FC(F)(F)c1ccc(-c2cc(COc3cc(C(F)(F)F)nc4ccccc34)on2)cc1 the IC50 was over 100 µM (MTS; 72 h).
Cc1cc(C)n(Cn2cnc3ccccc32)n1 gave an IC50 of 70.2 µM (MTT; 24 h).
CCc1ccc(N=C2C(=O)N(Cc3ccccc3)c3ccccc32)cc1 gave an IC50 of 0.9 µM (MTT; 48 h).
The IC50 of Fc1ccc2c(-c3nnc(Cc4ccccc4)s3)nn(Cc3ccc(Cl)cc3Cl)c2c1 is reported as 85.1 µM (48 h).
For C#Cc1cccc(Nc2ncnc3cc(OCCOC)c(OCCOC)cc23)c1, the IC50 was 5.14 µM (LDH; 48 h).
The IC50 of Cc1cc2c(C(N)=O)cccc2n1-c1nc2c(c(NCc3ccccn3)n1)CCCN2 is reported as 0.8 µM (ATP luminescence; 72 h).
Cc1cccc([N+](=O)[O-])c1N=C1SCC(=O)N1c1nnc(-c2ccc(C(F)(F)F)cc2N=C2SCC(=O)N2c2c(C)cccc2[N+](=O)[O-])s1 has an IC50 of 61.2 µM (MTT).
Cc1cc2c(C(N)=O)cncc2n1-c1nc2c(c(NCc3ccccc3)n1)CCCN2 gave an IC50 of 1.2 µM (ATP luminescence; 72 h).
With COc1ccc(NC(=S)N/N=C/c2cccc3cc4ccccc4nc23)cc1 the IC50 was over 50 µM (MTT; 48 h).
For CC1(P2(=O)CCCCC2)C=CCC=C1, the IC50 was over 100 µM (MTT; 72 h).
For Cc1cc2c(C(N)=O)cccc2n1-c1nc2c(c(NCc3cccnc3)n1)CCCN2, the IC50 was 1 µM (ATP luminescence; 72 h).
With Cc1noc(-c2nn(Cc3ccc(Cl)cc3Cl)c3ccccc23)n1 the IC50 was 192 µM (48 h).
O=C1/C(=C/c2ccc(O)cc2O)NC(=S)N1c1ccccc1 has an IC50 of 91.3 µg/mL (MTT).
The IC50 of O=C1Nc2ccccc2C1=Nc1ccccc1Br is reported as over 100 µM (MTT; 48 h).
For Fc1ccc(NC(=S)N/N=C/c2cccc3cc4ccccc4nc23)cc1, the IC50 was over 50 µM (MTT; 48 h).
For Clc1ccc(-c2cc(CNc3cccc4cccnc34)on2)c(Cl)c1, the IC50 was over 100 µM (MTS; 72 h).
FC(F)(F)c1ccc(-c2noc(-c3nn(Cc4ccc(Cl)cc4Cl)c4ccccc34)n2)cc1 gave an IC50 of 137 µM (48 h).
O=C1C(=Nc2ccc(Cl)cc2)c2ccccc2N1Cc1ccc(Br)cc1 has an IC50 of 21.4 µM (MTT; 48 h).
COc1ccc(N=C2SCC(=O)N2c2nnc(-c3ccc(C(F)(F)F)cc3N=C3SCC(=O)N3c3ccc(OC)cc3)s2)cc1 has an IC50 of 65.2 µM (MTT).
The IC50 of OCn1cncn1 is reported as 48.8 µM (MTT; 24 h).
With COc1ccc(N(Cc2csc(-c3ccc(C)cc3)n2)C(=O)CCCCCC(=O)NO)cc1 the IC50 was 1.19 µM (MTT; 72 h).
The IC50 of O=[N+]([O-])c1cc(Br)c(O)c(C=NNc2ccccc2)c1 is reported as 11.7 µM (MTT; 24 h).
With O=C1C(=Nc2cccc(Cl)c2)c2ccccc2N1Cc1ccc([N+](=O)[O-])cc1 the IC50 was 0.84 µM (MTT; 48 h).
Cc1cc(NS(=O)(=O)c2ccc(NC(=O)/C(C#N)=C/c3ccc(N4CCCCC4)cc3)cc2)no1 has an IC50 of 14.5 µM (MTT; 48 h).
The IC50 of O=[N+]([O-])c1ccc(O)c(C=NNc2ccc(Cl)cc2)c1 is reported as 11 µM (MTT; 24 h).
Cc1cccc(N=C2C(=O)Nc3ccccc32)c1 gave an IC50 of over 100 µM (MTT; 48 h).
c1ccc(-c2cc(CNc3cccc4cccnc34)on2)cc1 has an IC50 of over 100 µM (MTS; 72 h).
With O=c1[nH]cc(F)c(=O)[nH]1 the IC50 was 3.09 µM (MTT; 72 h).
COc1cccc(NC(=S)N/N=C/c2cccc3cc4ccccc4nc23)c1 has an IC50 of 49.6 µM (MTT; 48 h).
The IC50 of CC(=O)c1nc2ccccc2n1Cc1cn([C@@H]2O[C@H](CO)[C@H](O)[C@H](O)[C@H]2O)nn1 is reported as 8.68 µM (LDH; 48 h).
CC(C)c1ccc(/C=C2\N=C(SCC(=O)c3ccccc3)N(c3ccccc3)C2=O)cc1 gave an IC50 of 83.7 µg/mL (MTT).
Cc1cccc(NC(=O)Cn2cc(COc3ncnc4[nH]cnc34)nn2)c1 gave an IC50 of 55.3 µM (MTT).
O=C1CS/C(=N\c2cc(C(F)(F)F)ccc2-c2nnc(N3C(=O)CS/C3=N\c3cccc(Cl)c3)s2)N1c1cccc(Cl)c1 gave an IC50 of 57.1 µM (MTT).
O=c1cc(OCc2cc(-c3ccccc3)no2)c2ccccc2o1 gave an IC50 of over 100 µM (MTS; 72 h).
The IC50 of O=C1CS/C(=N\c2cc(C(F)(F)F)ccc2-c2nnc(N3C(=O)CS/C3=N\c3ccc(Cl)cc3)s2)N1c1ccc(Cl)cc1 is reported as 46.2 µM (MTT).
The IC50 of COc1cc([C@@H]2c3cc4c(cc3[C@@H](O[C@@H]3O[C@@H]5CO[C@@H](C)O[C@H]5[C@H](O)[C@H]3O)[C@H]3COC(=O)[C@H]23)OCO4)cc(OC)c1O is reported as 0.59 µM (MTS; 72 h).
The IC50 of O=[N+]([O-])c1ccc(O)c(C=NNc2ccc(C(F)(F)F)cc2)c1 is reported as 11.3 µM (MTT; 24 h).
With O=C1CS/C(=N\c2cc(C(F)(F)F)ccc2-c2nnc(N3C(=O)CS/C3=N\c3ccc(F)c(O)c3)s2)N1c1ccc(F)c(O)c1 the IC50 was 21.2 µM (MTT).
